# Measurements published in ChEMBL document CHEMBL1140447, “Synthesis and antimuscarinic properties of quinuclidin-3-yl 1,2,3,4-tetrahydroisoquinoline-2-carboxylate derivatives as novel muscarinic receptor antagonists” (J Med Chem, 2005).
# “And” between values parts separate entries of the source, which are not always exact repeats. Equal entries are not always repeated.
# Columns and labels:
# [1] = molecular target: T1, Muscarinic acetylcholine receptor M2 (Rattus norvegicus, UniProt P10980); test: Binding affinity for rat heart muscarinic acetylcholine receptor M2 using [3H]quinuclidinyl benzilate
# T1 sequence (P10980 whole entry): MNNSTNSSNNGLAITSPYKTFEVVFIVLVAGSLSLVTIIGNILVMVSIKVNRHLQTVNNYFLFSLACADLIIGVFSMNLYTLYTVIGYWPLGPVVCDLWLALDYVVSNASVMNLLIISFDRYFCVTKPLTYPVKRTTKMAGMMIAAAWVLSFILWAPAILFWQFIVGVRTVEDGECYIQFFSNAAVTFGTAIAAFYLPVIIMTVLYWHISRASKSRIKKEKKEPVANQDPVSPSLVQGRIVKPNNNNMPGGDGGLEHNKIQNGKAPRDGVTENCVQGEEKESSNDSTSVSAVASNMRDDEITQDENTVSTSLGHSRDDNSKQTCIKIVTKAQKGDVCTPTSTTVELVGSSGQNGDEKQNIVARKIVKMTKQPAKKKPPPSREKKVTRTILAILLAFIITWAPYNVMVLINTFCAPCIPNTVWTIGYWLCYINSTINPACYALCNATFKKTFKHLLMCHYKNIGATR
# Rattus norvegicus [2] = test: Intravenous dose required to inhibit rhythmic contraction of urinary bladder in urethane (1.0 g/kg s.c.) anesthetized female wistar rats; assay type: functional
# Method in brief: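 Each rat received escalating intravenous doses, giving a dose–response curve per animal. The fall in intravesical pressure was read 5–10 min after each dose. ED30 is the dose that cut peak intravesical pressure by 30%. Values are means ± SEM.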
# Rattus norvegicus [3] = test: M1 antagonism measured as effect (i.v.) on McN-A343 induced pressor response in pithed rats; assay type: functional; conditions: iv, read-out: ID50 (the source's name)
# Method in brief: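 Compounds were given iv 15 min before McN-A343 (3 μmol/kg iv) in pithed rats, with the pressor response recorded.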
# Rattus norvegicus [4] = test: Intravenous dose required to inhibit oxotremorine induced salivary secretion in urethane ([…] i.p.) anesthetized male wistar rats; assay type: functional; conditions: for ED50: Rattus norvegicus, read-out: ID50 (the source's name)
# Rattus norvegicus [5] = test: M2 antagonism measured as effect (i.v.) on oxotremorine induced bradycardia in pithed rats; assay type: functional
# Method in brief: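 Bradycardia was evoked in pithed rats by an iv oxotremorine dose–response challenge, with compounds given 15 min beforehand. DR10 is the compound dose that shifts the oxotremorine curve 10-fold to the right. Values are reported with 95% confidence limits.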
# Rattus norvegicus [6] = organism: Rattus norvegicus; test: Selectivity index calculated as ID50/ED30
# [7] = Rattus norvegicus, read-out: ED30
Compound,Ki [1],ED30 (Rattus norvegicus [2]; [7]),ED50 (Rattus norvegicus [4]),other results
O=C(O[C@H]1CN2CCC1CC2)N1CCc2ccccc2C1c1ccccc1 (some centres not stated),28 nM,,,
O=C(O[C@H]1CN2CCC1CC2)N1Cc2ccccc2C1c1ccccc1 (some centres not stated),440 nM,,,
O=C(O[C@H]1CN2CCC1CC2)N1CCc2ccccc2[C@@H]1c1ccccc1 [SOLIFENACIN],120 nM,0.18 mg/kg,2.1 mg/kg,ED50 (Rattus norvegicus [3]): 2.8 mg/kg; DR10 (Rattus norvegicus [5]): 4.2 mg/kg
O=C(O[C@H]1CN2CCC1CC2)N1CCc2ccccc2C1c1cccs1 (some centres not stated),13 nM and 93 nM,,,
"O=C(O[C@H]1CN2CCC1CC2)N1CCc2ccccc2C1c1ccsc1 (single isomer, unassigned; 12b)",110 nM,0.24 mg/kg,1.3 mg/kg,
O=C(O[C@@H]1CN2CCC1CC2)N1CCc2ccccc2[C@H]1c1ccccc1,1600 nM,,,
O=C(O[C@H]1CN2CCC1CC2)N1Cc2ccccc2C(c2ccccc2)C1 (some centres not stated),> 1000 nM,,,
O=C(O[C@H]1CN2CCC1CC2)N1CCc2ccccc2C1C1CCCCC1 (some centres not stated),22 nM and 39 nM,,,
O=C(NC(c1ccccc1)c1ccccc1)OC1CN2CCC1CC2 (configuration not stated),6.8 nM,,,
NC(=O)C(c1ccccc1)(c1ccccc1)[C@@H]1CCN(CCc2ccc3c(c2)CCO3)C1 [DARIFENACIN],,0.058 mg/kg,0.11 mg/kg,Selectivity index (Rattus norvegicus [6]): 1.9
O=C(O[C@H]1CN2CCC1CC2)N1CC(O)c2ccccc2C1c1ccccc1 (some centres not stated),1800 nM and 480 nM,,,
"O=C(O[C@H]1CN2CCC1CC2)N1CCc2ccccc2C1c1ccsc1 (single isomer, unassigned; 12a)",15 nM,0.016 mg/kg,0.11 mg/kg,
O=C(O[C@@H]1CN2CCC1CC2)N1CCc2ccccc2[C@@H]1c1ccccc1,3500 nM,,,
O=C(O[C@H]1CN2CCC1CC2)N1C[C@@H](O)c2ccccc2[C@@H]1c1ccccc1,850 nM,,,
CCN(CC)CC#CCOC(=O)C(O)(c1ccccc1)C1CCCCC1 (configuration not stated) [OXYBUTYNIN],,0.2 mg/kg,0.17 mg/kg,ED30 (Rattus norvegicus [2]): 0.2 mg/kg; ED50 (Rattus norvegicus [3]): 1.1 mg/kg; ID50 (Rattus norvegicus [4]): 0.17 mg/kg; DR10 (Rattus norvegicus [5]): 1.6 mg/kg
O=C(O[C@H]1CN2CCC1CC2)N1C[C@H](O)c2ccccc2[C@H]1c1ccccc1,1700 nM,,,
Cc1ccc(O)c([C@H](CCN(C(C)C)C(C)C)c2ccccc2)c1 [TOLTERODINE],,0.06 mg/kg,0.26 mg/kg,Selectivity index (Rattus norvegicus [6]): 4.3
O=C(O[C@H]1CN2CCC1CC2)N1CCc2ccccc2[C@H]1c1ccccc1,8.7 nM,0.036 mg/kg,0.12 mg/kg,
